Reference: ChEMBL document CHEMBL3593189, “Kadcoccinic Acids A-J, Triterpene Acids from Kadsura coccinea” (J Nat Prod, 2015)

Experiments:
[1] = Therapeutic index, ratio of CC50 for human C8166 cells to EC50 for HIV1; type: cell-based; settings: read-out: Ratio CC50/EC50
How it was run: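 Therapeutic index computed as CC50 (MTT cytotoxicity in C8166 cells) divided by EC50 (inhibition of HIV-1 cytopathic effect, syncytium formation in microtiter assay).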

[2] = test system: SMMC-7721; assay: Cytotoxicity against human SMMC7721 cells after 48 hrs by MTT assay; type: functional, cell-based; settings: SMMC-7721, 48 h
[3] = test system: MCF7; assay: Cytotoxicity against human MCF7 cells after 48 hrs by MTT assay; type: functional, cell-based; settings: MCF7, 48 h
[4] = test system: A549; assay: Cytotoxicity against human A549 cells after 48 hrs by MTT assay; type: functional, cell-based; settings: A549, 48 h
[5] = test system: SW480; assay: Cytotoxicity against human SW480 cells after 48 hrs by MTT assay; type: functional, cell-based; settings: SW480, 48 h
[6] = test system: Human immunodeficiency virus 1; assay: Antiviral activity against HIV1 assessed as inhibition of cytopathic effect by microtiter syncytium formation infectivity assay; type: functional, organism-based
How it was run: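 HIV-1 cytopathic-effect inhibition read as syncytium formation in microtiter format; EC50 derived. AZT positive control.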

[7] = Cytotoxicity against human C8166 cells by MTT assay; type: cell-based
How it was run: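 C8166 cells assessed for cytotoxicity by MTT; CC50 derived. AZT positive control.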

[8] = test system: HL-60; assay: Cytotoxicity against human HL60 cells after 48 hrs by MTT assay; type: functional, cell-based; settings: HL-60, 48 h

Row | SMILES | selectivity ratio [1] | IC50 [2] [µM] | IC50 [3] [µM] | IC50 [4] [µM] | IC50 [5] [µM] | EC50 [6] [µM] | CC50 [7] [µM] | IC50 [8] [µM]
1 | C=C1[C@@H]([C@H](C)CC/C=C(/C)C(=O)O)CC[C@@]2(C)[C@@H]3CC[C@@H](C(C)(C)C(=O)O)[C@](C)(CC(=O)O)C3=C[C@@H]12 | > 2.9 | > 10 | > 10 | > 10 | > 10 | 68.7 | > 200 | > 10
2 | C=C1[C@@H]([C@H](C)CC/C=C(/C)C(=O)O)CC[C@@]2(C)C3=C(C[C@@H]12)[C@@](C)(CC(=O)O)[C@H](C(C)(C)C(=O)O)CC3 | > 1.7 |  |  |  |  | 120 | > 200 | 
3 | C=C1[C@@H]([C@H](C)CC/C=C(/C)C(=O)O)CC[C@@]2(C)[C@@H]3CC[C@H]4C(C)(C)OC(=O)CC[C@]4(C)C3=C[C@@H]12 |  | > 10 | > 10 | > 10 | > 10 |  |  | > 10
4 | CC1=C([C@H](C)CC/C=C(/C)C(=O)O)CC[C@@]2(C)[C@@H]3CC[C@H]4C(C)(C)C(=O)CC[C@]4(C)C3=C[C@@H]12 | 1.9 | > 10 | > 10 | > 10 | > 10 | 62 | 116 | > 10
5 | CO[C@@]12CC[C@H]3C(C)(C)C(=O)CC[C@]3(C)C1=CC1=C(C=O)[C@@H]([C@H](C)CC/C=C(/C)C(=O)O)CC[C@]12C | > 1.7 |  |  |  |  | 116 | > 200 | 
6 | C=C1[C@@H]([C@H](C)CC/C=C(/C)C(=O)O)CC[C@@]2(C)[C@@H]3CC[C@@H](C(C)(C)O)[C@](C)(CCC(=O)O)C3=C[C@@H]12 | 2.4 |  |  |  |  | 58.7 | 143 | 
7 | C=C1[C@@H]([C@H](C)CC/C=C(/C)C(=O)O)CC[C@@]2(C)[C@@H]3CC[C@@H](C(C)(C)O)[C@](C)(CCC(=O)OC)C3=C[C@@H]12 | 1.8 | > 10 | > 10 | > 10 | > 10 | 81.2 | 142 | > 10
8 | C=C(C)[C@@H]1CC[C@@H]2C(=C[C@@]3(OC)C(=C)[C@@H]([C@H](C)CC/C=C(/C)C(=O)O)CC[C@@]23C)[C@@]1(C)CCC(=O)O | 2.6 | > 10 | > 10 | > 10 | > 10 | 70 | 184 | > 10
9 | C=C1[C@@H]([C@H](C)CC/C=C(/C)C(=O)O)CC[C@@]2(C)[C@@H]3CC[C@@H](C(=C)C)[C@](C)(CCC(=O)O)C3=C[C@@H]12 | 2.3 | > 10 | > 10 | > 10 | > 10 | 88.2 | 203 | > 10
10 | Cc1cn([C@H]2C[C@H](N=[N+]=[N-])[C@@H](CO)O2)c(=O)[nH]c1=O [ZIDOVUDINE] | > 230000 |  |  |  |  | 0.02 | 4690 | 
